The source made the active and inactive calls. No cut-off for these calls is given here.
Key:
[1] = Antiproliferative activity against rheumatoid synovial fibroblasts assessed as inhibition of PDGF-BB-induced DNA synthesis at 1 ug/mL treated 15 mins before PDGF-BB challenge by [3H]thymidine incorporation assay; type: functional
Summary of the method: (§1)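 Rheumatoid synovial fibroblasts plated at 1.2 × 10^4 cells/well in EMEM with 10% heat-inactivated FBS and penstrep, allowed to adhere 6 h at 37 °C, 5% CO2. Then serum-arrested 24 h in 0.2% FBS. Compounds added in DMSO (0.5% final) for 15 min at room temperature, then 1 nM PDGF-BB in 10% FBS medium for 24 h. Pulsed with 0.5 µCi/well [3H]-thymidine for 24 h, trypsin/EDTA-detached, harvested, scintillation counted versus controls.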

[2] = Antiproliferative activity against rheumatoid synovial fibroblasts assessed as inhibition of PDGF-BB-induced DNA synthesis at 0.1 ug/mL treated 15 mins before PDGF-BB challenge by [3H]thymidine incorporation assay; type: functional; summary of the method: as §1

## CCC1=C[C@@H](c2ccccc2)[C@@](/C=C(\C)C(=O)O)(CC)[C@H]2[C@H]1[C@H](C)C[C@H]2C [listing 1 of 2 here]
[1]
  inhibition (INH): 73.5%

## CCC1=C[C@@H](c2ccccc2)[C@@](/C=C(\C)C(=O)[O-])(CC)[C@H]2[C@H]1[C@H](C)C[C@H]2C.[Na+]
[1]
  inhibition (INH): 27.8%

## CC[C@@]1(/C=C(\C)C(=O)[O-])[C@H]2[C@H](C(C)=C[C@H]1c1ccccc1)[C@H](C)C[C@H]2C.[Na+] [PLAKOTENIN SODIUM SALT]
[1]
  inhibition (INH): 35.7%

## CC1=C[C@@H](c2ccccc2)[C@](C)(/C=C(\C)C(=O)O)[C@H]2[C@H]1[C@H](C)C[C@H]2C
[1]
  inhibition at 1 µg/mL: 0%
[2]
  Activity: inactive

## CC[C@@]1(/C=C(\C)C(=O)O)[C@H]2[C@H](C(C)=C[C@H]1c1ccccc1)[C@H](C)C[C@H]2C
[2]
  Activity: inactive

## CCC1=C[C@@H](c2ccccc2)[C@@](/C=C(\C)C(=O)O)(CC)[C@H]2[C@H]1[C@H](C)C[C@H]2C [listing 2 of 2 here]
[2]
  Activity: inactive

## CC[C@@]1(/C=C(\C)C(=O)O)[C@H]2[C@H](C(C)=C[C@H]1c1ccccc1)[C@H](C)C[C@H]2C [PLAKOTENIN]
[1]
  inhibition (INH): 76.8%
